Data: ChEMBL document CHEMBL1124099, “[1,2,4]Triazolo[4,3-a]quinoxalin-4-amines: a new class of A1 receptor selective adenosine antagonists” (J Med Chem, 1988)

Tests used:
Adenosine receptor A1 = target: T1, Adenosine receptor A1 (Rattus norvegicus, UniProt P25099); assay: Binding affinity towards adenosine A1 receptor using [3H]N-cyclohexyladenosine in rat whole brain membranes.; assay type: cell membranes
T1 sequence (P25099 whole entry): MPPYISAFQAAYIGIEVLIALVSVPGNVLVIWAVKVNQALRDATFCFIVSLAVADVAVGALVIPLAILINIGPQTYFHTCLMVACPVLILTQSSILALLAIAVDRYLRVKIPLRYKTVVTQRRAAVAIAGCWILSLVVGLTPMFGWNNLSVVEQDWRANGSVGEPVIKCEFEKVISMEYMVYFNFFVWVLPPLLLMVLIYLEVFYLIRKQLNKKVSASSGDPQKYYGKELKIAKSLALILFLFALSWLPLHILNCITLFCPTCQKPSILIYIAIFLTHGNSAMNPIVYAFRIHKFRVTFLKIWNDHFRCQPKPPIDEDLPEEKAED
How it was run: (§1)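 Radioligand displacement on rat membranes: A1 used [3H]N6-cyclohexyladenosine ([3H]CHA) with whole-brain membranes, and A2 used [3H]NECA with striatal membranes. The procedure follows an earlier report. Each value is the mean of three or more independent experiments.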

Adenosine A2 receptor = Adenosine A2 receptor (Rattus norvegicus, UniProt P29276+P30543); assay: Binding affinity against Adenosine-2 receptor with [3H]-NECA in rat striatal membranes.; assay type: cell membranes; how it was run: as §1
[1] = target: Adenosine receptors; A1 & A2 (Rattus norvegicus) (UniProt P29276+P25099+P30543); assay: Ratio of Ki at A2 and A1 receptors; assay type: protein assay

SMILES	Ki (Adenosine receptor A1)	Ki (Adenosine A2 receptor)	Ratio [1]
Cc1nnc2c(NC3CCCC3)nc3ccccc3n12	34 nM	2700 nM	79
CCc1nnc2c(NC3CCC3)nc3ccccc3n12	58 nM	1710 nM	29
CCc1nnc2c(NC3CCCCC3)nc3ccccc3n12	80 nM	4000 nM	50
FC(F)(F)c1nnc2c(NC3CCCC3)nc3ccccc3n12	7.3 nM	1010 nM	138
CCCCc1nnc2c(NC3CCCC3)nc3ccccc3n12	55 nM	> 10000 nM	> 182
CCc1nnc2c(NC3CC3)nc3ccccc3n12	260 nM	4500 nM	17.3
CC(C)Nc1nc2ccccc2n2cnnc12	2300 nM	7000 nM	3
CCc1nnc2c(NC3CC4CCC3C4)nc3ccccc3n12 (stereo not given)	44 nM	6100 nM	139
CCc1nnc2c(NCC(C)O)nc3ccccc3n12 (stereo not given)	330 nM	22000 nM	67
c1ccc2c(c1)nc(NC1CCCC1)c1nncn12	181 nM	6700 nM	37
CCCc1nnc2c(NC3CCCC3)nc3ccccc3n12	39 nM	1830 nM	47
CCN(CC)c1nc2ccccc2n2cnnc12	8900 nM	18800 nM	2.1
CCc1nnc2c(NC3CCCC3)nc3ccccc3n12	28 nM	3000 nM	107
CCc1nnc2c(NC(C)C)nc3ccccc3n12	240 nM	4200 nM	17.5
CCc1nnc2c(Nc3ccccc3)nc3ccccc3n12	630 nM	11800 nM	18.7
